Results taken from ChEMBL document CHEMBL1122671, “Anticonvulsant activity of some 4-aminobenzamides” (J Med Chem, 1984).

Tests used:
Mus musculus [1] = experiment: Anticonvulsant activity against MES (maximal electroshock) induced seizure in mice at 30 min; + indicates activity at 600 mg/kg.; type: functional, organism-based; parameters: dose 600 mg/kg
In short: (§1)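 Male Carworth Farms number-one mice; compounds in 30% polyethylene glycol 400, given ip at 30, 100 and 300 mg/kg, some also at 600 mg/kg. Maximal electroshock challenge at 30 min or 4 h after dosing. Scored by the lowest dose giving protection (++++ 30, +++ 100, ++ 300, + 600 mg/kg; - none at 600).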

Mus musculus [2] = experiment: Anticonvulsant activity against scMet (subcutaneous metrazole) induced seizure in mice at 4 hr; - indicates no activity at 600 mg/kg.; type: functional, organism-based; parameters: dose 600 mg/kg
In short: (§2)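 Male Carworth Farms number-one mice dosed ip (30% PEG 400) at 30, 100, 300 and in some cases 600 mg/kg. Pentylenetetrazole 85 mg/kg given sc as a 0.5% solution in the posterior midline, at 30 min or 4 h. Protection means no clonic spasm of at least 5 s within 30 min. Scored by the lowest protective dose.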

Mus musculus [3] = experiment: Anticonvulsant activity against scMet (subcutaneous metrazole) induced seizure in mice at 30 min; + indicates activity at 600 mg/kg.; type: functional, organism-based; parameters: dose 600 mg/kg; in short: as §2
Mus musculus [4] = experiment: Anticonvulsant activity against MES (maximal electroshock) induced seizure in mice at 4 hr; + indicates activity at 600 mg/kg.; type: functional, organism-based; parameters: dose 600 mg/kg; in short: as §1
Mus musculus [5] = experiment: Evaluated for toxicity by using rotarod test at in mice 30 min; - indicates no activity at 600 mg/kg.; type: organism-based; parameters: dose 600 mg/kg; settings: in vivo, 0.5 h
In short: (§3)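 Neurotoxicity in male Carworth Farms number-one mice dosed ip in 30% PEG 400 at 30, 100, 300 and sometimes 600 mg/kg, tested 30 min or 4 h later. Mice placed on a 1-in. knurled rod rotating at 6 rpm; toxicity means failure to stay on the rod for 1 min. Scored by the lowest toxic dose; footnotes record loss of righting reflex or lethality.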

Mus musculus [6] = experiment: Evaluated for toxicity by using rotarod test in mice at 4 hr; - indicates no activity at 600 mg/kg.; type: organism-based; parameters: dose 600 mg/kg; settings: in vivo; in short: as §3
Mus musculus [7] = experiment: Anticonvulsant activity against scMet (subcutaneous metrazole) induced seizure in mice at 4 hr; ++ indicates activity at 300 mg/kg.; type: functional, organism-based; parameters: dose 300 mg/kg
Mus musculus [8] = experiment: Anticonvulsant activity against scMet (subcutaneous metrazole) induced seizure in mice at 30 min; ++ indicates activity at 300 mg/kg.; type: functional, organism-based; parameters: dose 300 mg/kg
Mus musculus [9] = experiment: Evaluated for toxicity by using rotarod test at in mice 30 min; ++ indicates activity at 300 mg/kg.; type: organism-based; parameters: dose 300 mg/kg; settings: in vivo, 0.5 h; in short: as §3
Mus musculus [10] = experiment: Anticonvulsant activity against MES (maximal electroshock) induced seizure in mice at 4 hr; Activity at 300 mg/kg.; type: functional, organism-based; parameters: dose 300 mg/kg
In short: (§4)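 Male Carworth Farms number-one mice received the compound ip in 30% polyethylene glycol 400. Doses were 30, 100 and 300 mg/kg, with 600 mg/kg in some cases. Maximal electroshock seizure protection was scored at 30 min and 4 h after dosing. Activity is coded by the lowest effective dose.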

Mus musculus [11] = experiment: Evaluated for toxicity by using rotarod test in mice at 4 hr; ++ indicates activity at 300 mg/kg.; type: organism-based; parameters: dose 300 mg/kg; settings: in vivo; in short: as §3
[12] = Protective index (PI) which is defined as the ratio of TD50 to the ED50 (ScMet).; type: functional
In short: (§5)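 Both values come from ip dosing in 30% PEG 400 to male Carworth Farms number-one mice and were derived by the graphical method.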

Mus musculus [13] = experiment: Evaluated for toxicity by using rotarod test in mice at 4 hr; ++ = Activity at 300 mg/kg.; type: organism-based; parameters: dose 300 mg/kg; settings: in vivo; in short: as §3
Mus musculus [14] = experiment: Evaluation of neurologic deficit by rotarod procedure in mice*-No activity at 300 mg/kg; type: functional
In short: (§6)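 Male Carworth Farms number-one mice were dosed ip (30% PEG 400 vehicle) and placed on a 1-in. knurled plastic rod rotating at 6 rpm. Neurotoxicity meant failure to stay on the rod for 1 min. TD50 was determined graphically.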

Mus musculus [15] = species on record: Mus musculus; experiment: Evaluation of inhibitory activity against scMet induced convulsions in mice; type: functional
Mus musculus [16] = experiment: Anticonvulsant activity against MES (maximal electroshock) induced seizure in mice at 4 hr; d = No Activity at 300 mg/kg.; type: functional, organism-based; parameters: dose 300 mg/kg; in short: as §4
Mus musculus [17] = experiment: Anticonvulsant activity against scMet (subcutaneous metrazole) induced seizure in mice at 4 hr; d = No activity at 300 mg/kg.; type: functional, organism-based; parameters: dose 300 mg/kg
Mus musculus [18] = experiment: Evaluated for toxicity by using rotarod test at in mice 30 min; +++ = Activity at 100 mg/kg, *-Loss of righting reflex at less than 300 mg/kg,LD50 less than 600 mg/kg; type: organism-based; settings: in vivo, 0.5 h; in short: as §3
[19] = Protective index (PI) which is defined as the ratio of TD50 to the ED50 (MES).; type: functional; in short: as §5
Mus musculus [20] = experiment: Anticonvulsant activity against MES (maximal electroshock) induced seizure in mice at 30 min; +++ = Activity at 100 mg/kg.; type: functional, organism-based; parameters: dose 100 mg/kg; in short: as §4
Mus musculus [21] = experiment: Anticonvulsant activity against scMet (subcutaneous metrazole) induced seizure in mice at 30 min; d = No activity at 300 mg/kg.; type: functional, organism-based; parameters: dose 300 mg/kg
Mus musculus [22] = experiment: Evaluated for toxicity by using rotarod test in mice at 4 hr; + indicates activity at 600 mg/kg.; type: organism-based; parameters: dose 600 mg/kg; settings: in vivo; in short: as §3
Mus musculus [23] = experiment: Anticonvulsant activity against MES (maximal electroshock) induced seizure in mice at 4 hr; +++ = Activity at 100 mg/kg.; type: functional, organism-based; parameters: dose 100 mg/kg; in short: as §4
Mus musculus [24] = experiment: Anticonvulsant activity against scMet (subcutaneous metrazole) induced seizure in mice at 30 min; +++ = Activity at 100 mg/kg.; type: functional, organism-based; parameters: dose 100 mg/kg
[25] = Evaluation of neurologic deficit by rotarod procedure in mice.; type: ADME, organism-based; settings: mouse, in vivo; in short: as §6
Mus musculus [26] = experiment: Anticonvulsant activity against MES (maximal electroshock) induced seizure in mice at 4 hr; ++ = Activity at 300 mg/kg.; type: functional, organism-based; parameters: dose 300 mg/kg; in short: as §4
Mus musculus [27] = experiment: Evaluated for toxicity by using rotarod test at in mice 30 min; +++ = Activity at 100 mg/kg,*- Loss of righting reflex at less than 600 mg/kg; type: organism-based; settings: in vivo, 0.5 h; in short: as §3
Mus musculus [28] = species on record: Mus musculus; experiment: Evaluation of neurologic deficit by rotarod procedure in mice; type: functional; in short: as §6
Mus musculus [29] = experiment: Anticonvulsant activity against scMet (subcutaneous metrazole) induced seizure in mice at 4 hr; - = No activity at 600 mg/kg.; type: functional, organism-based; parameters: dose 600 mg/kg; in short: as §2

Row | SMILES | Activity (Mus musculus [1]) | Activity (Mus musculus [2]) | Toxicity (Mus musculus [9]) | PI [12] | Toxicity (Mus musculus [13]) | PI [19] | Activity (Mus musculus [20]) | Activity (Mus musculus [24]) | TD50 (Mus musculus [28]) | also measured
1 | CC(Cc1ccccc1)NC(=O)c1ccc(N)cc1 (stereo not given) | activity at 600 mg/kg | Not toxic | – | – | – | – | – | – | – | Activity (Mus musculus [3]): activity at 600 mg/kg; Activity (Mus musculus [4]): activity at 600 mg/kg; Toxicity (Mus musculus [5]): Not toxic; Toxicity (Mus musculus [6]): Not toxic
2 | CC(CNC(=O)c1ccc(N)cc1)c1ccccc1 (stereo not given) | activity at 300 mg/kg | – | activity at 300 mg/kg | – | – | – | – | – | – | Activity (Mus musculus [7]): activity at 300 mg/kg; Activity (Mus musculus [8]): activity at 300 mg/kg; Activity (Mus musculus [10]): activity at 300 mg/kg; Toxicity (Mus musculus [11]): activity at 300 mg/kg
3 | CCCCNC(=O)c1ccc(N)cc1 | – | – | – | 1.3 | Activity at 100 mg/kg, *-Loss of righting reflex at < 300mg/kg,LD50 < 600 mg/kg | 2.2 | Activity at 100 mg/kg | – | – | TD50 (Mus musculus [14]): 105 mg/kg; ED50 (Mus musculus [15]): 83 mg/kg; Activity (Mus musculus [16]): No activity; Activity (Mus musculus [17]): No activity; Toxicity (Mus musculus [18]): Activity at 100 mg/kg, *-Loss of righting reflex at < 300mg/kg,LD50 < 600 mg/kg; Activity (Mus musculus [21]): No activity
4 | Nc1ccc(C(=O)NC2CCCCC2)cc1 | – | Not toxic | activity at 300 mg/kg | 1.5 | – | 2.8 | Activity at 100 mg/kg | Activity at 100 mg/kg | – | Toxicity (Mus musculus [22]): activity at 300 mg/kg; Activity (Mus musculus [23]): Activity at 100 mg/kg; TD50 [25]: 189 mg/kg
5 | Nc1ccc(C(=O)Nc2ccccc2)cc1 | – | – | – | 1.9 | Activity at 100 mg/kg,*- Loss of righting reflex at < 600 mg/kg | 2.2 | – | Activity at 100 mg/kg | 111 mg/kg | Activity (Mus musculus [26]): Activity at 100 mg/kg; Toxicity (Mus musculus [27]): Activity at 100 mg/kg,*- Loss of righting reflex at < 600 mg/kg; Activity (Mus musculus [29]): Not toxic
6 | CCC1(c2ccccc2)C(=O)NC(=O)NC1=O [PHENOBARBITAL] | – | – | – | – | – | – | – | – | 69 mg/kg | –
